Test results from ChEMBL document CHEMBL1156809, “Synthesis and anticonvulsant activities of (R)-N-(4'-substituted)benzyl 2-acetamido-3-methoxypropionamides” (J Med Chem, 2010).
Calls of active or inactive are those of the source. The rule behind the calls is not given here.

Assays:
[1] = Neurological toxicity in ip dosed albino CF1 mouse assessed as neurological impairment by rotarod test; format: organism-based; details: in vivo
Procedure, shortened: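 Neurological impairment was measured with the rotorod test in mice dosed intraperitoneally. The median dose (TD50, mg/kg) was determined only for compounds with significant MES activity.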

[2] = test system: Mus musculus; assay: Anticonvulsant activity in ip dosed albino CF1 mouse seizure model assessed as protection against hind limb extension by MES test; format: functional; details: albino CF1, Hindlimb
Procedure, shortened: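 Maximal electroshock seizure test run by the NINDS ASP (Stables and Kupferberg procedures). Compounds were given intraperitoneally to mice, and the ED50 for seizure protection is reported in mg/kg.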

[3] = test system: Rattus norvegicus; assay: Anticonvulsant activity in po dosed albino Sprague-Dawley rat seizure model assessed as protection against hind limb extension by MES test; format: functional; details: Hindlimb
Procedure, shortened: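 MES seizure protection was tested in Sprague Dawley rats dosed orally, through the NINDS ASP. The ED50 is expressed in mg/kg.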

[4] = test system: Rattus norvegicus; assay: Protective index, ratio of TD50 for po dosed albino Sprague-Dawley rat to ED50 for po dosed albino Sprague-Dawley rat; format: functional
Procedure, shortened: (§1)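 Protective index was calculated as TD50/ED50 for the same species and route: mouse ip (rotorod TD50, MES ED50) and rat po.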

[5] = test system: Rattus norvegicus; assay: Anticonvulsant activity against subcutaneous metrazole-induced seizures in albino Sprague-Dawley rat at 300 mg/kg, ip after 4 hrs; format: functional, organism-based; design: dose 300 mg/kg
[6] = test system: Rattus norvegicus; assay: Anticonvulsant activity against subcutaneous metrazole-induced seizures in albino Sprague-Dawley rat at 300 mg/kg, ip after 0.5 hrs; format: functional, organism-based; design: dose 300 mg/kg
[7] = Behavioral toxicity in po dosed albino Sprague-Dawley rat; format: organism-based; details: in vivo
Procedure, shortened: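 Behavioral toxicity was recorded as observed effects in rats after oral administration, within the NINDS ASP screen.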

[8] = test system: Mus musculus; assay: Anticonvulsant activity against subcutaneous metrazole-induced seizures in albino CF1 mouse at 300 mg/kg, ip after 0.5 hrs; format: functional, organism-based; design: dose 300 mg/kg
Procedure, shortened: (§2)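 Subcutaneous Metrazol seizure test under the NINDS ASP, using ip dosing to mice, typically at 300 mg/kg. Protection was assessed at 0.5 and 4 h.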

[9] = test system: Mus musculus; assay: Anticonvulsant activity against subcutaneous metrazole-induced seizures in albino CF1 mouse at 300 mg/kg, ip after 4 hrs; format: functional, organism-based; design: dose 300 mg/kg; procedure, shortened: as §2
[10] = test system: Mus musculus; assay: Protective index, ratio of TD50 for ip dosed albino CF1 mouse to ED50 for ip dosed albino CF1 mouse; format: functional; procedure, shortened: as §1
[11] = test system: Rattus norvegicus; assay: Anticonvulsant activity against in ip dosed albino Sprague-Dawley rat hippocampal kindled seizure model assessed as after-discharge duration after 0.5 hrs; format: functional, Hippocampus
Procedure, shortened: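 Rats were given compounds intraperitoneally in the rapid hippocampal kindling model under the NINDS ASP. Racine seizure score and after-discharge duration (sec) were recorded before and after dosing. Where determined, ED50 (mg/kg) is given with an interval.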

Structure (SMILES) | TD50 [1] [mg/kg] | ED50 [2] [mg/kg] | ED50 [3] [mg/kg] | PI [4] | Activity [5] | Activity [6] | TD50 [7] [mg/kg] | Activity [8] | Activity [9] | PI [10] | Time [11] [s]
COC[C@@H](NC(C)=O)C(=O)NCc1ccc(OC)cc1 | 100 | 30 | 28 | >18 | inactive | inactive | > 500 | inactive | inactive | – | –
COC[C@@H](NC(C)=O)C(=O)NCc1ccc(C#N)cc1 | > 500 | 150 | > 30 | – | inactive | inactive | > 30 | inactive | inactive | >3.3 | –
COC[C@@H](NC(C)=O)C(=O)NCc1ccccc1OC(F)(F)F | 100 | 30 | 23 | >22 | inactive | inactive | > 500 | inactive | inactive | – | –
COC[C@@H](NC(C)=O)C(=O)NCc1ccccc1F | 100 | 10 | 11 | >2.7 | inactive | inactive | > 30 | inactive | inactive | – | –
COC[C@@H](NC(C)=O)C(=O)NCc1ccc(-c2ccccc2)cc1 | 11 | 8 | 2 | >25 | inactive | inactive | 49 | inactive | inactive | – | –
COC[C@@H](NC(C)=O)C(=O)NCc1ccc(C(F)(F)F)cc1 | 100 | 10 | 4.9 | >57 | inactive | inactive | > 280 | inactive | inactive | – | –
COC[C@@H](NC(C)=O)C(=O)NCc1ccccc1 [LACOSAMIDE] | – | – | – | >130 | inactive | inactive | > 500 | inactive | inactive | 6 | 0
CCCc1ccc(CNC(=O)[C@@H](COC)NC(C)=O)cc1 | 13 | 8.5 | < 30 | – | inactive | inactive | > 30 | inactive | inactive | 1.5 | –
COCC#Cc1ccc(CNC(=O)[C@@H](COC)NC(C)=O)cc1 | 15 | 10 | 18 | 5.5 | inactive | inactive | 100 | inactive | inactive | 1.5 | –
C#Cc1ccc(CNC(=O)[C@@H](COC)NC(C)=O)cc1 | – | 3 | 3.4 | >74 | inactive | inactive | > 250 | inactive | inactive | – | –
CCc1ccc(CNC(=O)[C@@H](COC)NC(C)=O)cc1 | 30 | 10 | 18 | >14 | inactive | inactive | > 250 | inactive | inactive | – | –
O=C1NC(=O)C(c2ccccc2)(c2ccccc2)N1 [PHENYTOIN] | – | – | – | – | inactive | inactive | – | inactive | inactive | – | 51
COC[C@H](NC(C)=O)C(=O)NCc1ccc(I)cc1 | > 300 | 100 | > 30 | – | inactive | inactive | > 30 | inactive | inactive | – | –
COC[C@@H](NC(C)=O)C(=O)NCc1ccc(OC(F)(F)F)cc1 | 13 | 3.6 | 1.7 | 37 | inactive | inactive | 63 | inactive | inactive | 3.6 | –
COC[C@@H](NC(C)=O)C(=O)NCc1ccc(C(C)(C)C)cc1 | 100 | 100 | > 30 | – | inactive | inactive | > 30 | inactive | inactive | – | –
COC[C@@H](NC(C)=O)C(=O)NCc1ccc(C)cc1 | 31 | 11 | 8.1 | >62 | inactive | inactive | > 500 | inactive | inactive | 3 | –
COC[C@@H](NC(C)=O)C(=O)NCc1cccc(F)c1 | – | – | – | >58 | inactive | inactive | > 400 | inactive | inactive | 6.7 | –
COC[C@@H](NC(C)=O)C(=O)NCc1ccc(NC(=O)C(F)(F)F)cc1 | 100 | > 300 | > 30 | – | inactive | inactive | > 30 | inactive | inactive | – | –
COC[C@@H](NC(C)=O)C(=O)NCc1ccc(C(C)C)cc1 | 100 | 10 | > 30 | – | inactive | inactive | > 30 | inactive | inactive | – | –
COC[C@@H](NC(C)=O)C(=O)NCc1ccc(Br)cc1 | 30 | 8.7 | 4.9 | 61 | inactive | inactive | 300 | inactive | inactive | 3.5 | –
COC[C@@H](NC(C)=O)C(=O)NCc1ccc(F)cc1 | – | – | – | >48 | inactive | inactive | 125 | inactive | inactive | 6.7 | –
